Data from ChEMBL document CHEMBL1146725, “Discovery and SAR of potent, orally available and brain-penetrable 5,6-dihydro-4H-3-thia-1-aza-benzo[e]azulen- and 4,5-dihydro-6-oxa-3-thia-1-aza-benzo[e]azulen derivatives as neuropeptide Y Y5 receptor antagonists” (Bioorg Med Chem Lett, 2004).
Several values for one entry are separate records, joined by “and”; a condition that tells them apart may be missing. Equal values may be shown once.

Legend:
[1] = target: T1, Neuropeptide Y receptor type 5 (Homo sapiens, UniProt Q15761); assay: (§1) In vitro binding affinity against human neuropeptide Y5 receptor
T1 sequence (Q15761 whole entry): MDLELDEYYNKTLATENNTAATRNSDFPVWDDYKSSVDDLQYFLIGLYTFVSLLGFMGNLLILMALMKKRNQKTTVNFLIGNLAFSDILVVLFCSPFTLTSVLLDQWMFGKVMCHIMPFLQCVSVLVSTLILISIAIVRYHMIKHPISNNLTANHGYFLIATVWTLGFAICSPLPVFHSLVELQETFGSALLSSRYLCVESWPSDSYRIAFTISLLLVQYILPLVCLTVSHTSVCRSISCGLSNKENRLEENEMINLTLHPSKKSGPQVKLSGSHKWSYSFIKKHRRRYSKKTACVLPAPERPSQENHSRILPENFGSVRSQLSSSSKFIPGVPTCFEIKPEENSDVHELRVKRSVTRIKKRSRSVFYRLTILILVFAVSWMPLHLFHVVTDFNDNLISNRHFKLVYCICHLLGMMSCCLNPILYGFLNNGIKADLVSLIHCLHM

[2] = (§2) Concentration (30 mg/kg, p.o.) in rat plasma after 6 hours; format: ADME, organism-based; conditions: plasma, po
In short: (§3)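 Male rats (RA238), fasted overnight, given 30 mg/kg by oral gavage (5 mL/kg) in 20% Cremophore EL/water (w/w). Plasma and hypothalamus were sampled at 2 and 6 h post-dose and levels measured by LC-MS. Values are the mean of 3-6 animals per time point, as µg/mL plasma and µg/g hypothalamus.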

[3] = (§4) Concentration (30 mg/kg, p.o.) in rat plasma after 2 hours; format: ADME, organism-based; conditions: plasma, po; in short: as §3
[4] = (§5) Concentration (30 mg/kg, p.o.) in rat hypothalamus after 2 hours; format: ADME, organism-based; conditions: hypothalamus, po; in short: as §3
[5] = (§6) Concentration (30 mg/kg, p.o.) in rat hypothalamus after 6 hours; format: ADME, organism-based; conditions: hypothalamus, po; in short: as §3
[6] = target: T1, Neuropeptide Y receptor type 5; assay: as §1; remark: listed apart in the source
In short: (§7)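 Reported as IC50 (nM), each value the mean of three separate experiments.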

[7] = target: T2, Neuropeptide Y receptor type 5 (Rattus norvegicus, UniProt Q63634); assay: In vitro binding affinity against rat neuropeptide Y5 receptor; in short: as §7
T2 sequence (Q63634 whole entry): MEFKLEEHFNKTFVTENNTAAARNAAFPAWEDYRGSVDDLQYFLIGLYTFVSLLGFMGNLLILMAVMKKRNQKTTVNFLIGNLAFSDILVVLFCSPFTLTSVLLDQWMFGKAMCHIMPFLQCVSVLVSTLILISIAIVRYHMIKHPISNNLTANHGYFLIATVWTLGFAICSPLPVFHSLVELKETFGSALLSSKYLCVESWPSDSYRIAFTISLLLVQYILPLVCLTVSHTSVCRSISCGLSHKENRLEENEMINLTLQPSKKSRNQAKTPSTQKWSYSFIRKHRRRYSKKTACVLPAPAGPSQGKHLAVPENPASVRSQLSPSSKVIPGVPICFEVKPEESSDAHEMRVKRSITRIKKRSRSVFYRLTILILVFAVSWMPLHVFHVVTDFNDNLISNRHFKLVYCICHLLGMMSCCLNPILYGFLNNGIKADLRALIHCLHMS

[8] = target: T1, Neuropeptide Y receptor type 5; assay: In vitro binding affinity against human neuropeptide Y5 receptor measured as Ca+ response; in short: as §7
Rattus norvegicus [9] = assay: as §2; format: ADME, organism-based; conditions: in vivo, po, 6 h; in short: as §3
Rattus norvegicus [10] = assay: as §5; format: ADME, organism-based; conditions: in vivo, po, 2 h; in short: as §3
Rattus norvegicus [11] = assay: as §6; format: ADME, organism-based; conditions: in vivo, po, 6 h; in short: as §3
Rattus norvegicus [12] = assay: as §4; format: ADME, organism-based; conditions: in vivo, po, 2 h; in short: as §3

IC50 [1] [nM] | concentration at 6 h [2] [ng/mL] | concentration at 2 h [3] [ng/mL] | concentration at 2 h [4] [ng/g] | concentration at 6 h [5] [ng/g] | Compound | further results
4 |  |  |  |  | O=C1CC[C@H](C(=O)N2CCC(CNc3nc4c(s3)CCCc3ccc(F)cc3-4)CC2)O1 | 
 | 390 | 970 | 2440 | 1080 | O=C([C@H]1CCCO1)N1CCC(CNc2nc3c(s2)CCOc2ccc(F)cc2-3)CC1 | IC50 [6]: 5 nM
2 |  |  |  |  | COCCNCC(=O)N1CCC(CNc2nc3c(s2)CCCc2ccc(F)cc2-3)CC1 | 
25 |  |  |  |  | CN(C)C(=O)CCCCNc1nc2c(s1)CCCc1ccc(F)cc1-2 | 
6 |  |  |  |  | O=C(CNCC1CC1)N1CCC(CNc2nc3c(s2)CCCc2ccc(F)cc2-3)CC1 | 
5 | 260 | 870 | 1460 | 400 | Cc1ccc2c(c1)-c1nc(NCC3CCN(C(=O)[C@H]4CCCO4)CC3)sc1CCO2 | IC50 [7]: 2.9 nM; IC50 [8]: 40 nM
 |  |  |  |  | O=C(CN1CCCCC1)N1CCC(CNc2nc3c(s2)CCOc2ccc(F)cc2-3)CC1 | IC50 [6]: 71 nM
 |  |  |  |  | COCCC(=O)N1CCC(CNc2nc3c(s2)CCOc2ccc(F)cc2-3)CC1 | IC50 [6]: 22 nM
2 | 220 |  |  | 670 | O=C([C@H]1CCCO1)N1CCC(CNc2nc3c(s2)CCCc2ccc(F)cc2-3)CC1 | Concentration (Rattus norvegicus [9]): 220 ng/mL; Concentration (Rattus norvegicus [10]): 0.86 µg/g and 2.44 µg/g; Concentration (Rattus norvegicus [11]): 0.67 µg/g
 | 140 | 930 | 5480 | 640 | O=C([C@@H]1CCCO1)N1CCC(CNc2nc3c(s2)CCOc2ccc(F)cc2-3)CC1 | IC50 [6]: 19 nM
5 | 330 | 840 | 2420 | 880 | Cc1ccc2c(c1)-c1nc(NCC3CCN(C(=O)C(C)C)CC3)sc1CCO2 | IC50 [8]: 61 nM
2 |  | 1600 | 6690 |  | O=C([C@@H]1CCCO1)N1CCC(CNc2nc3c(s2)CCCc2ccc(F)cc2-3)CC1 | Concentration (Rattus norvegicus [9]): 320 ng/mL and 140 ng/mL; Concentration (Rattus norvegicus [12]): 1600 ng/mL; Concentration (Rattus norvegicus [10]): 6.69 µg/g; Concentration (Rattus norvegicus [11]): 1.33 µg/g and 0.64 µg/g
 |  |  |  |  | CN(CC(=O)N1CCC(CNc2nc3c(s2)CCOc2ccc(F)cc2-3)CC1)CC1CC1 | IC50 [6]: 18 nM
 |  |  |  |  | O=C(CN1CCOCC1)N1CCC(CNc2nc3c(s2)CCOc2ccc(F)cc2-3)CC1 | IC50 [6]: 41 nM
40 |  |  |  |  | CC(C)C(=O)N1CCC(CNc2nc3c(s2)CCOc2cc(F)c(F)cc2-3)CC1 | 
3 |  |  |  |  | COC[C@@H]1CCCN1CC(=O)N1CCC(CNc2nc3c(s2)CCCc2ccc(F)cc2-3)CC1 | 
99 |  |  |  |  | CC(C)C(=O)N1CCC(CNc2nc3c(s2)CCOc2cc(Cl)c(F)cc2-3)CC1 | 
17 |  |  |  |  | Cc1ccc2c(c1)-c1nc(NCC3CCN(C(=O)[C@@H]4CCCO4)CC3)sc1CCO2 | 
 |  |  |  |  | CC(=O)N1CCC(CNc2nc3c(s2)CCOc2ccc(F)cc2-3)CC1 | IC50 [6]: 69 nM
 |  |  |  |  | COCC(=O)N1CCC(CNc2nc3c(s2)CCOc2ccc(F)cc2-3)CC1 | IC50 [6]: 37 nM
2460 |  |  |  |  | COc1ccc2c(c1)-c1nc(NCC3CCN(C(=O)CCN4CCCCC4)CC3)sc1CCO2 | 
1 | 140 | 540 | 1220 | 440 | O=C(C1CCOC1)N1CCC(CNc2nc3c(s2)CCCc2ccc(F)cc2-3)CC1 (configuration not stated) | 
4 | 130 | 240 | 1170 | 620 | O=C(CN1CCCCC1)N1CCC(CNc2nc3c(s2)CCCc2ccc(F)cc2-3)CC1 | 
7 | 70 | 740 | 2230 | 260 | CCCCC(=O)N1CCC(CNc2nc3c(s2)CCOc2ccc(F)cc2-3)CC1 | IC50 [7]: 6 nM; IC50 [8]: 100 nM
21 |  |  |  |  | Cc1ccc2c(c1)-c1nc(NCC3CCN(C(=O)COC(C)C)CC3)sc1CCO2 | 
2 | 70 | 950 | 3700 | 290 | CC(=O)N1CCC(CNc2nc3c(s2)CCCc2ccc(F)cc2-3)CC1 | IC50 [8]: 254 nM
15 |  |  |  |  | COCCCNCC(=O)N1CCC(CNc2nc3c(s2)CCCc2ccc(F)cc2-3)CC1 | 
3 |  |  |  |  | CN(C)S(=O)(=O)NC[C@H]1CC[C@H](Nc2nc3c(s2)CCSc2ccc(F)cc2-3)CC1 | 
